# Laboratory results taken from publication PMC4203516 (Autophagy, 2014).
# Where “and” joins values, the source holds several entries; their conditions need not be identical. Equal values may be shown once.
# Legend:
# Format in all cases: in vivo, human
# advanced solid tumors = assay: RECIST 1.0 response, phase I dose escalation
# Outline: (§1)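 Patients received IV temsirolimus 25 mg weekly, with a 1-wk single-agent run-in, then daily oral HCQ, treated until progression. Patients were evaluable for response after completing ≥2 wk of concurrent HCQ and temsirolimus. Progression was defined as >20% increase in measurable disease or appearance of a new lesion. Non-evaluable patients were replaced.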
# advanced melanoma = assay: RECIST 1.0 response and progression-free survival, melanoma patients
# Outline: as §1
# [1] = HCQ whole blood population pharmacokinetics
# [2] = Phase I dose escalation, HCQ dose cohort 200 + TEM, N=6 evaluable
# [3] = Phase I dose escalation, HCQ dose cohort 400 + TEM, N=3
# [4] = Phase I dose escalation, HCQ dose cohort 800 + TEM, N=9
# [5] = Phase I dose escalation, HCQ dose cohort 1200 + TEM, N=3
# [6] = Phase I dose escalation, Total, N=21 evaluable
# [7] = dose escalation, of 19 patients
# [8] = Melanoma patients, HCQ dose cohort 200–800 + TEM, N=6
# [9] = Melanoma patients, HCQ dose cohort 1200 + TEM, N=13
# [10] = melanoma expansion, of 12 patients, HCQ 1200 mg/d + TEM
# [11] = population PK, 1000 bootstrap runs
# [12] = population PK, whole blood, 34 patients, oral HCQ
structure (smiles),measurement,setting,value
"CCN(CCO)CCCC(C)Nc1ccnc2cc(Cl)ccc12 (stereo not drawn) [HCQ, hydroxychloroquine]","PD (progressive disease), patients",advanced solid tumors; [2],2
same,"PR (partial response), patients",advanced solid tumors; [2],0
same,"PD (progressive disease), patients",advanced solid tumors; [3],0
same,"PR (partial response), patients",advanced solid tumors; [3],0
same,"PD (progressive disease), patients",advanced solid tumors; [4],4
same,"PR (partial response), patients",advanced solid tumors; [4],0
same,"PD (progressive disease), patients",advanced solid tumors; [5],1
same,"PR (partial response), patients",advanced solid tumors; [5],0
same,"PD (progressive disease), %",advanced solid tumors; [6],33%
same,"PD (progressive disease), patients",advanced solid tumors; [6],7
same,"PR (partial response), %",advanced solid tumors; [6],0 (0%)
same,"PR (partial response), patients",advanced solid tumors; [6],0 (0%)
same,"Partial responses by RECIST 1.0, whole study",advanced solid tumors; all cohorts,No partial responses
same,Patients with some degree of tumor shrinkage (waterfall plot),advanced solid tumors; [7],7
same,"Patients with some degree of tumor shrinkage, %",advanced solid tumors; [7],37%
same,"PD (progressive disease), patients",advanced melanoma; [8],1
same,"PR (partial response), patients",advanced melanoma; [8],0
same,"PD (progressive disease), patients",advanced melanoma; [9],4
same,"PR (partial response), patients",advanced melanoma; [9],0
same,"PD (progressive disease), %","advanced melanoma; Melanoma patients, Total, N=19",26%
same,"PD (progressive disease), patients","advanced melanoma; Melanoma patients, Total, N=19",5
same,"PR (partial response), patients","advanced melanoma; Melanoma patients, Total, N=19",0
same,Median progression-free survival,"advanced melanoma; evaluable melanoma patients, HCQ 1200 mg/d + TEM, 95%CI 2–6 mo",3.5 mo
same,Patients with some degree of tumor shrinkage (waterfall plot),advanced melanoma; [10],6
same,"Patients with some degree of tumor shrinkage, %",advanced melanoma; [10],50%
same,Vd/F,"[1]; human, whole blood, po",865 L
same,"Cl/F, apparent oral clearance, bootstrap estimate",[1]; [11],15.953 L/h
same,"Ka, absorption rate constant, bootstrap estimate",[1]; [11],0.758 h
same,"Q, intercompartmental clearance, bootstrap estimate",[1]; [11],26.421 L/h
same,"Tlag, absorption lag time, bootstrap estimate",[1]; [11],0.564 h
same,"V2/F, apparent peripheral volume of distribution, bootstrap estimate",[1]; [11],3285.0246 L
same,"V/F, apparent central volume of distribution, bootstrap estimate",[1]; [11],496.0499 L
same,"Cl/F, apparent oral clearance, model estimate",[1]; [12],17.517 L/h
same,"Ka, absorption rate constant, model estimate",[1]; [12],0.649 h
same,"Q, intercompartmental clearance, model estimate",[1]; [12],26.067 L/h
same,"Tlag, absorption lag time, model estimate",[1]; [12],0.399 h
same,"V2/F, apparent peripheral volume of distribution, model estimate",[1]; [12],3236.73 L
same,"Time to steady-state of HCQ blood concentrations, average",[1]; simulated from final PK model for individual patients,350 h and 360 h
same,"Blood HCQ AUC, Cmax, Cmin and Cavg relationship to dose","[1]; simulated steady-state, 200–1200 mg/d",proportional to daily HCQ dose
